# Key:
# J774.A1 = assay: Inhibition of LPS-induced production of nitric oxide in murine J774.A1 cells; type: functional, cell-based, Mus musculus
# How it was run: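 Murine J774 cells grown in medium containing fetal bovine serum are stimulated with LPS. Nitric oxide production is read as nitrite. IC50 is the concentration giving 50% inhibition of NO.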
# Lipopolysaccharide (LPS) = assay: Binding affinity to lipid A moiety of LPS present in Gram negative bacteria by fluorescent probe method; type: functional
# How it was run: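 Homogeneous, automated fluorescence displacement assay run in aqueous buffer. A fluorescent probe is bound to LPS and test ligand displaces it. ED50 is the ligand concentration that displaces 50% of the bound probe and is taken as relative binding affinity.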
# Mus musculus [1] = organism: Mus musculus; assay: Decrease in lethality in D-galactosamine-sensitized mice challenged with LPS at 200 ng/mouse
# Mus musculus [2] = organism: Mus musculus; assay: Decrease in lethality in D-galactosamine-sensitized mice challenged with LPS at 200 ng/mouse; type: functional, organism-based
# How it was run: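 Mice primed with D-galactosamine receive graded doses of test compound and are challenged with a supralethal LPS dose of 200 ng/mouse. The endpoint is lethality.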
compound,measurement,setting,value
CCCCCCOc1c(/C=N/N=C(N)N)ccc(/C=N/NC(=N)N)c1OCCCCCC,IC50,"J774.A1; Mus musculus, J774.A1",4.67 µM
same,ED50,Lipopolysaccharide (LPS),13.2 µM
CCCCCOc1c(/C=N/N=C(N)N)ccc(/C=N/N=C(N)N)c1OCCCCC,IC50,"J774.A1; Mus musculus, J774.A1",3.54 µM
same,ED50,Lipopolysaccharide (LPS),7.82 µM
COc1c(/C=N/N=C(N)N)ccc(/C=N/NC(=N)N)c1OC,IC50,"J774.A1; Mus musculus, J774.A1",28 µM
same,ED50,Lipopolysaccharide (LPS),42.3 µM
CCOc1c(/C=N/N=C(N)N)ccc(/C=N/N=C(N)N)c1OCC,IC50,"J774.A1; Mus musculus, J774.A1",4.56 µM
same,ED50,Lipopolysaccharide (LPS),22.8 µM
CCCCCCCCOc1c(/C=N/N=C(N)N)ccc(/C=N/N=C(N)N)c1OCCCCCCCC,IC50,"J774.A1; Mus musculus, J774.A1",3.45 µM
same,ED50,Lipopolysaccharide (LPS),39.5 µM
same,Activity,Mus musculus [1],Dose-dependent effect
same,Activity,Mus musculus [2],Dose-dependent effect
N=C(N)N/N=C/c1ccc(/C=N/NC(=N)N)cc1,IC50,"J774.A1; Mus musculus, J774.A1",24.4 µM
same,ED50,Lipopolysaccharide (LPS),34.6 µM
CCCCOc1c(/C=N/N=C(N)N)ccc(/C=N/NC(=N)N)c1OCCCC,IC50,"J774.A1; Mus musculus, J774.A1",4.15 µM
same,ED50,Lipopolysaccharide (LPS),9.44 µM
CCCOc1c(/C=N/N=C(N)N)ccc(/C=N/N=C(N)N)c1OCCC,IC50,"J774.A1; Mus musculus, J774.A1",8.38 µM
same,ED50,Lipopolysaccharide (LPS),12.7 µM
POLYMYXIN B [listing 1 of 2 here],IC50,J774.A1; j774.a1,0.98 µM
POLYMYXIN B [listing 2 of 2 here],ED50,Lipopolysaccharide (LPS),1.67 µM
CCCCCCCCCCCCCCOc1c(/C=N/N=C(N)N)ccc(/C=N/N=C(N)N)c1OCCCCCCCCCCCCCC,IC50,"J774.A1; Mus musculus, J774.A1",14.9 µM
same,ED50,Lipopolysaccharide (LPS),> 500 µM
N=C(N)N/N=C/c1ccc(/C=N/NC(=N)N)c(O)c1O,IC50,"J774.A1; Mus musculus, J774.A1",26.4 µM
same,ED50,Lipopolysaccharide (LPS),43.7 µM
C=CCOc1c(/C=N/NC(=N)N)ccc(/C=N/NC(=N)N)c1OCC=C,IC50,"J774.A1; Mus musculus, J774.A1",9.64 µM
same,ED50,Lipopolysaccharide (LPS),29.9 µM

# From ChEMBL document CHEMBL1139003, “Novel endotoxin-sequestering compounds with terephthalaldehyde-bis-guanylhydrazone scaffolds” (Bioorg Med Chem Lett, 2006)
